Publication PMC4186412 (Pharmacology Research & Perspectives, 2014)

Key:
[1] = system: Ptch-1; assay: Quantitative real-time PCR, Ptch-1 mRNA; type: cell-based, mouse; conditions: NIH3T3-12Gli cell line, data not shown
Procedure, shortened: (§1)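 Total RNA is extracted with Trizol and quantified. cDNA is made with a PrimeScript reverse-transcription kit, then SYBR Green real-time PCR is run with mouse-specific primers and GAPDH as the reference gene. Relative expression is calculated by the 2(-ΔΔCt) method, with ΔCt = Ct of the target gene minus Ct of GAPDH.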

[2] = system: NIH3T3 cells; assay: Immunoblotting of acetylated α-tubulin and total histones; type: cell-based; conditions: 6 h treatment
[3] = system: NIH3T3-12Gli cells; assay: Immunofluorescence of acetylated and detyrosinated tubulin of primary cilia; type: cell-based; conditions: Fig. S1
Procedure, shortened: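 Reporter NIH3T3 clone (NIH3T3-12Gli, stably carrying a Gli-responsive luciferase reporter) was exposed to test compounds or conditions. Primary cilia were co-immunostained with anti-detyrosinated (glu) tubulin and anti-acetylated α-tubulin antibodies, and nuclei were stained with DAPI. Cilia were imaged by fluorescence microscopy.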

[4] = system: Hh signaling; assay: Gli luciferase reporter assay in NIH3T3-12Gli cells; type: cell-based; conditions: for IC50: 36 h, read-out: IC50, Hh signaling induced by Shh-N conditioned medium (luciferase reporter)
[5] = system: Gli-1; assay: Quantitative real-time PCR, Gli-1 mRNA; type: cell-based, mouse; conditions: NIH3T3-12Gli cells, 24 h; for Gli-1 transcription induced by Shh-N: presence of Shh-N
Procedure, shortened: as §1

[6] = biological target: Smo-WT (Homo sapiens, UniProt Q99835); assay: Smo ciliary translocation assay, NIH3T3 cells expressing Smo-WT-EYFP; type: cell-based; conditions: Shh-N 20%, SAG 100 nmol/L
Procedure, shortened: (§2)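 NIH3T3 cells were transfected with pEYFP-Smo (WT or M2), selected in 500 μg/mL G418, and monoclonal clones were picked. Clones were treated with 0.1% DMSO, 20% Shh-N conditioned medium and/or 100 nmol/L SAG, with or without test compound. Smo-EYFP was imaged directly, cilia by acetylated α-tubulin immunofluorescence, nuclei by DAPI. At least two clones were used.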

[7] = system: Gli-2; assay: Quantitative real-time PCR, Gli-2 mRNA; type: cell-based, mouse; conditions: NIH3T3-12Gli cells, presence or absence of Shh-N, 24 h
Procedure, shortened: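 NIH3T3-12Gli cells are kept in either HEK293 control medium or Shh-N conditioned medium and treated in triplicate with test compound or DMSO control. RNA is extracted with Trizol, cDNA is made with a PrimeScript kit, and SYBR Green qPCR is run with mouse Gli-2 primers. Values are normalised to GAPDH and relative expression is derived by the 2(-ΔΔCt) method.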

[8] = system: Hh signaling mediated by Smo-M2; assay: Luciferase reporter assay in NIH3T3-12Gli cells expressing Smo-M2-EYFP; type: cell-based, human
[9] = system: Hh signaling mediated by Smo-WT; assay: Luciferase reporter assay in NIH3T3-12Gli cells expressing Smo-WT-EYFP; type: cell-based, human
[10] = system: Hh signaling mediated by Smo-DH; assay: Luciferase reporter assay in NIH3T3-12Gli cells expressing Smo-DH-EYFP; type: cell-based, human; conditions: in the absence or presence of Shh-N
[11] = biological target: Smo-M2 (Homo sapiens, UniProt Q99835, W535L); assay: Smo ciliary translocation assay, NIH3T3 cells expressing Smo-M2-EYFP; type: cell-based; conditions: Shh-N 20%, SAG 100 nmol/L
Procedure, shortened: as §2

[12] = biological target: Smo-DH (Homo sapiens, UniProt Q99835, D473H); assay: BODIPY-cyclopamine binding competition, HEK293T cells expressing Smo-DH
Sequence of Smo-DH (Q99835 28-787 D473H): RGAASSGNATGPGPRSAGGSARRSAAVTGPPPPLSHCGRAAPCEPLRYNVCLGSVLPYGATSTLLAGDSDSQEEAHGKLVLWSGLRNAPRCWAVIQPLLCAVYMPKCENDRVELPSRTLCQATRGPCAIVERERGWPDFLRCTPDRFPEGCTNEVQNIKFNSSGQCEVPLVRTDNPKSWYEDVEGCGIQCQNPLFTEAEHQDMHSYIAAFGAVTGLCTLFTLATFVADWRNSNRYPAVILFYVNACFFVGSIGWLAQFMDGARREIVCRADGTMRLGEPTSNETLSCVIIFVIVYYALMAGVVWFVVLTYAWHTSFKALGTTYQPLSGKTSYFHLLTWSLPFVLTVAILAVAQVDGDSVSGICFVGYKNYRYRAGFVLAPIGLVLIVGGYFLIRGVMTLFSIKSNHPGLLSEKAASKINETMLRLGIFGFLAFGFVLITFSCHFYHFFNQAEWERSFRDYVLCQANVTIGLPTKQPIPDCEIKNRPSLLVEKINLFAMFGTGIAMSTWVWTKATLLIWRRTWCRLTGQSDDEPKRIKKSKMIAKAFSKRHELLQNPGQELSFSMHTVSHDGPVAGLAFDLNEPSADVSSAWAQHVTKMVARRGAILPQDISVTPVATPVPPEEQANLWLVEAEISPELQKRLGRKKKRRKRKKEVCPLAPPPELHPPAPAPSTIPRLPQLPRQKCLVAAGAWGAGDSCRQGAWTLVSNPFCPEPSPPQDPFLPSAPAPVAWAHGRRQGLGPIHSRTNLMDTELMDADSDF

Sequence of Smo-WT (Q99835 28-787): as the sequence (Q99835 28-787 D473H) above, with H446D counted along it
Sequence of Smo-M2 (Q99835 28-787 W535L): as the sequence (Q99835 28-787 D473H) above, with H446D, W508L counted along it

O=C(CCCCCCC(=O)Nc1ccccc1)NO [vorinostat]
Expression of Ptch-1 induced by Shh-N [1]: effectively suppressed
Acetylation of total histones and α-tubulin [2]: effectively and dose dependently increased
Acetylation and detyrosination of primary cilia [3]: downregulated the acetylation but not the detyrosination
Block of reporter activity at 3 μmol/L ([4]; 3 μmol/L): almost completely blocked
IC50 [4]: 670 nM
Gli-1 transcription, Hh pathway in off-state ([5]; absence of Shh-N): significantly increased
Gli-1 transcription induced by Shh-N [5]: potently inhibited
Suppression of Smo localization to primary cilium induced by Shh-N and SAG [6]: but not vorinostat
Gli-2 transcription [7]: significantly and dose-dependently suppressed

CS(=O)(=O)c1ccc(C(=O)Nc2ccc(Cl)c(-c3ccccn3)c2)c(Cl)c1 [vismodegib]
Inhibition of Hh signaling mediated by Smo-M2 ([8]; in the absence of Shh-N): significantly inhibited
Concentration that fully blocked Hh pathway, Smo-M2 ([8]; in the presence of Shh-N): > 10 µmol/L
Concentration that almost maximally blocked reporter activity ([9]; NIH3T3-12Gli cells expressing Smo-WT): 1 µmol/L
Inhibition of reporter activity of cells expressing Smo-WT-EYFP ([9]; in the absence of Shh-N): slightly but dose-dependently inhibited
Expression of Ptch-1 induced by Shh-N [1]: effectively suppressed
Inhibition of reporter activity in Smo-DH-transfected cells [10]: no inhibition
Effect on accumulation of Smo-M2 in cilia induced by Hh pathway stimulators [11]: did not inhibit
IC50 [4]: 19.7 nM
Gli-1 transcription induced by Shh-N [5]: potently inhibited
Inhibition of association of BODIPY-cyclopamine with Smo-DH / binding to Smo-DH [12]: inability to bind Smo-DH
Suppression of Smo localization to primary cilium induced by Shh-N and SAG [6]: effectively suppressed
